{"data": "Measured values gathered from unrelated publications", "target": "Misshapen-like kinase 1 (MINK1, Homo sapiens, UniProt Q8N4C8)", "note": "Compare with care: the assays were run in different laboratories."}
{"SMILES": "C#Cc1n[nH]c2c(-c3cn([C@@H](C)c4ccccc4)c(=O)[nH]c3=O)cc(F)cc12", "assay": "enzyme activity, inhibitor", "conditions": "0.1 µM", "measurement": "inhibition", "result": "2%"}
{"SMILES": "CC(C)(C)c1cc(C=C(C#N)C#N)cc(Br)c1O", "assay": "enzyme activity, inhibitor", "conditions": "0.5 µM", "measurement": "remaining activity", "result": "111%"}
{"SMILES": "Cn1cc(-c2cc(F)cc(N3CCn4c(cc5c4CCCC5)C3=O)c2CO)cc(Nc2ccc(N3CCN(C4COC4)CC3)cn2)c1=O", "assay": "enzyme activity, inhibitor", "conditions": "0.1 µM", "measurement": "inhibition", "result": "12%"}
{"SMILES": "O=c1[nH]c2ccccc2n1C1CCN(Cc2ccc(-c3[nH]c4cc5ncnc5cc4nc3-c3ccccc3)cc2)CC1", "assay": "cell-free assay", "conditions": "0.5 µM", "measurement": "remaining signal", "result": "103%"}
{"SMILES": "Nc1ncc(-c2nc(N3CCOCC3)nc(N3CCOCC3)n2)c(C(F)F)n1", "assay": "binding, competition with immobilised ligand", "conditions": "10 µM", "measurement": "remaining binding", "result": "66%"}
{"SMILES": "Cn1cc(-c2cccc(N3CCc4c(sc5c4CC(C)(C)C5)C3=O)c2CO)cc(Nc2ccncn2)c1=O", "assay": "enzyme activity, inhibitor", "conditions": "1 µM", "measurement": "inhibition", "result": "11%"}
{"SMILES": "N#CC1(c2ccccn2)CCN(Cc2cc(C(=O)O)c(=O)n3ccccc23)CC1", "assay": "cell-free assay, competition with immobilised ligand", "conditions": "1 µM", "measurement": "remaining binding", "result": "92%"}
{"SMILES": "Cc1nn(C)cc1-c1nc2c(N3CCN(Cc4ccc(Cl)cc4)CC3)c(Cl)cnc2[nH]1", "assay": "binding, competition with immobilised ligand", "conditions": "1 µM", "measurement": "remaining binding", "result": "84%"}
{"SMILES": "C#Cc1n[nH]c2c(-c3cn([C@@H](C)c4ccccn4)c(=O)[nH]c3=O)cc(F)cc12", "assay": "enzyme activity, inhibitor", "conditions": "0.1 µM", "measurement": "inhibition", "result": "5.6%"}
{"SMILES": "Cn1cncc1[C@@](O)(COc1ccc(C#N)cc1-c1ccc(OC(F)(F)F)cc1)c1ccc(C#N)cc1", "assay": "cell-free assay, competition with immobilised ligand", "conditions": "1 µM", "measurement": "remaining binding", "result": "100%"}
